Source: PubChem BioAssay (Broad Institute)
DENV2 CPE – inhibitors of DENV2 cytopathic effect, primary screen, cell-based, plate reader, single concentration; DENV2-infected cells, cytopathic effect rescue; CPE inhibition, % at 9.99 µM; hit rate 1.7% among 350,000; in the data active means CPE inhibition above about 20%, passing the limit was not always enough; inconclusive means no clear call, values can overlap the other calls; tested in BHK-21 cells
ARNT-TACC3 inh – disruptors of ARNT/TACC3 protein interaction, primary screen, biochemical, AlphaScreen, single concentration; Transforming acidic coiled-coil-containing protein 3 (Homo sapiens), Q9Y6A5; AlphaScreen His-ARNT PAS-B/GST-TACC3 binding, luminescence; TACC3 fragment carries E629A point mutation; inhibition, % at 9.99 µM; hit rate 0.66% among 390,000;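 active means mean inhibition of replicates at least 50% and at least half of replicates each reaching 50%; inconclusive means half or more replicates reach 50% but mean below 50%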
SIRT5 block – SIRT5 desuccinylase inhibitors, primary screen, biochemical, fluorescence imaging, single point, set 5 | Purified SirT5, succinyl-peptide AMC, trypsin-coupled fluorescence | inhibition, % at 15 µM | hit rate 1.1% among 330,000 | AID 652115, 2013; in the data active means inhibition above about 15%; inconclusive means no clear call, values can overlap the other calls
Target sequence (Q9NXA8 whole entry, looked up): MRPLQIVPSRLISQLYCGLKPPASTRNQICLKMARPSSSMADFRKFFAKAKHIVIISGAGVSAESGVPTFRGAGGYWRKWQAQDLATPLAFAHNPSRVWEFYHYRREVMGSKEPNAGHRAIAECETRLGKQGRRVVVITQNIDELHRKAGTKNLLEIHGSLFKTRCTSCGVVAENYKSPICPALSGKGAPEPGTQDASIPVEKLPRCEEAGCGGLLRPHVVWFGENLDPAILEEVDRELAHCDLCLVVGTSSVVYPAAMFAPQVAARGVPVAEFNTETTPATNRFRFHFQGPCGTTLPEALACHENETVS
FGF22 binding – binders of human FGF22 protein, primary screen, FGF22 synaptogenesis inhibitor project, biophysical, thermal shift, single point; Fibroblast growth factor 22 (Homo sapiens), Q9HCT0; recombinant FGF22 thermal shift, SYPRO orange fluorescence; percent of sucrose octasulfate shift, DMSO zero; activity (Tm shift, normalised), % at 9.99 µM; hit rate 1.5% among 340,000; AID 651658, 2012;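 active means mean Tm shift, scaled 0 neutral to 100 positive control, at about 1.3% or above, every replicate too, limit read from the data; inconclusive means no clear call, values can overlap the other calls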
Target sequence (Q9HCT0 whole entry, looked up): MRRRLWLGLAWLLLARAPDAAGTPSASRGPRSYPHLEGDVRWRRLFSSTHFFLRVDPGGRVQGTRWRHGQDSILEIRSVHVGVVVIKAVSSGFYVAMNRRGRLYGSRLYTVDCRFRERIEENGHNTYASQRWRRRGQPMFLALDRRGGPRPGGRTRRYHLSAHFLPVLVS
FN deposition inh – inhibitors of fibronectin matrix deposition, primary screen, AH1F cells, Alexa488-fibronectin fluorescence, plate reader. AID 743247, 2014. inhibition, % at 12.6 µM. AH1F fibroblasts, overnight. hit rate 0.086% among 350,000;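 active means mean inhibition across replicates of 30% or more, regardless of how many single replicates reach that level; inconclusive means mean under 30% yet at least half of replicates reach 30%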
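material = AH1F fibroblast monolayer depositing Alexa488-labelled fibronectin into matrix | amount = 10000 AH1F cells/well | buffer or medium = DMEM plus 2% serum, read in PBS | incubation = 1 h cell adhesion before compound, then overnight fibronectin incubation | detection = fluorescence at 485 nm excitation, 525 nm emission | evaluation = percent inhibition as loss of matrix-bound fibronectin fluorescence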
XiGFP reactiv – activators of inactive X chromosome reactivation, primary screen, imaging, XiGFP fibroblasts, GFP high-content imaging, set 2. hit rate 0.055% among 360,000. activation, % at 7.58 µM. AID 743238, 2013. XiGFP mouse fibroblasts, % GFP-positive cells imaging, 3 d; cells co-treated with 5-aza-dC sensitizer; scaled so ellipticine positive control = 100%;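 active means mean normalized replicate activation at least 10% and every replicate at or above 10%; inconclusive means only one of the two criteria met; inactive means mean below 10% and not all replicates reach 10%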
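Assay system – SV40-immortalized XiGFP fibroblast cells, line 68-5-11 · Buffer or medium – DMEM supplemented with 5-aza-dC as sensitizing agent · Dosing – one concentration, pinned · Benchmarks – positive control ellipticine, 6 µM final · Times – 3 days compound exposure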
Of the large screens only hits and unclear results are named; the others gave an inactive call; ! = not confirmed by another sample. Shown are actives, neighbours in structure and some others; about 3.8% of the full set was active somewhere.

C[C@@H]1CCCCO[C@H](CN(C)C)[C@H](C)CN([C@H](C)CO)C(=O)c2cc(NC(=O)Nc3cccc4ccccc34)ccc2O1	DENV2 CPE 74 (no result: FN deposition inh)
C[C@@H]1CCCCO[C@@H](CN(C)Cc2ccccc2)[C@@H](C)CN([C@H](C)CO)C(=O)c2cc(NS(=O)(=O)c3cn(C)cn3)ccc2O1	none (no result: FGF22 binding)
C[C@H]1CN([C@@H](C)CO)C(=O)c2cc(NC(=O)NC3CCCCC3)ccc2O[C@H]1CN(C)C(=O)Nc1ccc2c(c1)OCO2	none
CC(C)C1C(=O)N(Cc2cn(Cc3ccco3)nn2)CCS(=O)(=O)N1Cc1ccc(-c2ccc(F)cc2)cc1 (stereo not given)	SIRT5 block 25 (no result: ARNT-TACC3 inh, FN deposition inh)
C[C@H]1CN([C@@H](C)CO)C(=O)c2cc(NC(=O)CCN3CCOCC3)ccc2O[C@@H]1CN(C)Cc1ccc(C(F)(F)F)cc1	none
COc1ccc(-c2ccc3c(c2)[C@@H]2[C@@H](CCN2Cc2ccccc2F)[C@H](CO)N3)cc1	DENV2 CPE 23.1 (no result: ARNT-TACC3 inh, FGF22 binding)
CN1C(=O)c2cc(NS(=O)(=O)c3ccc(Cl)cc3)ccc2OC[C@H]2O[C@@H](CC(=O)N3CCc4ccccc4C3)CC[C@@H]21	SIRT5 block 16.3 (no result: FGF22 binding, FN deposition inh)
O=C1N[C@H](Cc2ccccc2)COCc2cn(nn2)CC[C@H]1Cc1cccc(Cl)c1	none (no result: DENV2 CPE, ARNT-TACC3 inh, SIRT5 block, FGF22 binding)
O=C(Nc1ccc(Cl)cc1)N(CCCN1CCOCC1)Cc1cccs1	DENV2 CPE 26
O=C(NNC(=O)c1ccccc1-n1cccc1)c1ccccc1	none (no result: DENV2 CPE, SIRT5 block, FGF22 binding, FN deposition inh, XiGFP reactiv)
CN(C)CCOC(=O)NCC12CC3CC(CC(C3)C1)C2	SIRT5 block 21.5
CN1C(=O)c2cc(NC(=O)NCc3ccccc3)ccc2OC[C@H]2O[C@H](CC(=O)NCC3CCCCC3)CC[C@@H]21	none (no result: ARNT-TACC3 inh)
COc1cccc(S(=O)(=O)Nc2ccc3c(c2)C(=O)N(C)C[C@H](OC)[C@H](C)CN(C(=O)Cc2cccnc2)[C@@H](C)CO3)c1	none (no result: SIRT5 block, FN deposition inh)
COc1ccc(NC(=O)Nc2ccc3c(c2)C(=O)N([C@H](C)CO)C[C@@H](C)[C@H](CN(C)S(=O)(=O)c2cccs2)OCCCC[C@@H](C)O3)cc1	none (no result: FN deposition inh)
C[C@@H]1CN([C@H](C)CO)C(=O)c2cc(C#C[C@@H](C)O)cnc2O[C@@H]1CN(C)C(=O)Cc1ccncc1	none
C=CCN1C(=O)C2(NNc3ccccc3O2)c2ccccc21 (stereo not given)	none (no result: DENV2 CPE, SIRT5 block, FGF22 binding, FN deposition inh, XiGFP reactiv)
NC(=S)N=Nc1c(O)cc(O)c2[nH]c(=O)ccc12	ARNT-TACC3 inh 64
Cc1ccc(NC(=O)C2CCCN(S(=O)(=O)c3cccnc3)C2)cc1C (stereo not given)	SIRT5 block 18
CN(C)CC#Cc1ccc([C@H]2[C@H](CO)N3CCCCN(C(=O)Nc4cc(F)ccc4F)C[C@@H]23)cc1	DENV2 CPE 31.6 (no result: FN deposition inh)
Cc1ccc(S(=O)(=O)N[C@@H]2CC[C@H](CCNC(=O)Nc3ccc(Cl)cc3)O[C@@H]2CO)cc1	none (no result: ARNT-TACC3 inh, FN deposition inh)
Cc1ccc(S(=O)(=O)NCC[C@@H]2CC[C@H](NC(=O)CCN3CCCCC3)[C@@H](CO)O2)cc1	SIRT5 block 17
CCCC#Cc1ccc([C@H]2[C@@H](CO)N3CCCCN(Cc4cccnc4)C[C@@H]23)cc1	DENV2 CPE 33.5 (no result: FN deposition inh)
O=C(N[C@@H]1CC[C@@H](CCNS(=O)(=O)c2ccc(F)cc2)O[C@H]1CO)C1CC1	none
O=C(N/N=C/c1sc(N2CCOCC2)nc1-c1ccccc1)c1ccccc1O	none (no result: DENV2 CPE, ARNT-TACC3 inh, SIRT5 block, FGF22 binding)
COc1ccc2c3c(n(C)c2c1)[C@H](CO)N(C(=O)c1cccnc1)CC31CCN(C(=O)c2cccnc2)CC1	none (no result: ARNT-TACC3 inh, SIRT5 block, FN deposition inh)
C[C@H](CO)N1C[C@H](C)[C@@H](CN(C)C(=O)Nc2ccc(C(F)(F)F)cc2)Oc2ccc(NC(=O)Nc3ccccc3)cc2C1=O	FGF22 binding 19.2!
COc1ccc(CC(=O)Nc2ccc(S(=O)(=O)Nc3cc(C)nc(C)n3)cc2)cc1OC	DENV2 CPE 29.6 (no result: ARNT-TACC3 inh)
CCCNC(=O)[C@@H]1[C@@H](CO)[C@@H]2Cn3c(ccc(-c4ccccc4OC)c3=O)[C@@H]2N1CC	none (no result: FN deposition inh)
COCCCN1C(=O)[C@@]2(Cc3ccccc31)c1ccccc1C(=O)N(C1CCCCC1)[C@H]2c1ccc(CO)cc1	none (no result: FN deposition inh, XiGFP reactiv)
CN(C)CCCNC(=O)OC1CC2CC1[C@H]1CCCCN1C2=O (stereo not given in full)	DENV2 CPE 48 (no result: ARNT-TACC3 inh)
C[C@@H]1CN([C@H](C)CO)C(=O)Cc2cc(NC(=O)Cc3cn(C)c4ccccc34)ccc2O[C@@H]1CN(C)C(=O)Nc1cccc2ccccc12	DENV2 CPE 45
COCC(=O)Nc1ccc2c(c1)[C@H]1C[C@H](CC(=O)N3CCc4ccccc4C3)O[C@@H](CO)[C@H]1O2	none (no result: FN deposition inh)
C[C@H]1CN([C@@H](C)CO)S(=O)(=O)c2ccc(C#CC(C)(C)O)cc2O[C@H]1CN(C)Cc1ccc(-c2ccccc2)cc1	SIRT5 block 23
Cn1cc(CN2CCC(C(O)c3cccs3)CC2)c(-c2ccccc2F)n1 (stereo not given)	none
CCN(CC(=O)Nc1cc(Cl)ccc1C)C(=O)COc1ccccc1F	FGF22 binding 44
CCOC(=O)C1CCN(S(=O)(=O)c2ccc(C(C)(C)C)cc2)CC1	FGF22 binding 43.2
CCCc1ccc(-c2cc(NC(=O)CSc3nnc(N)s3)n(-c3ccccc3)n2)cc1	SIRT5 block 20 (no result: ARNT-TACC3 inh)
N#C[C@H]1[C@@H](c2ccc(C#Cc3ccccc3F)cc2)[C@@H](CO)N1C(=O)C1CCCCC1	none
COC(=O)Cc1nnn2c1[C@H](C)[C@@H](OC)c1cccc(Cl)c1-2	FGF22 binding 82 (no result: ARNT-TACC3 inh, SIRT5 block)
COc1cccc(S(=O)(=O)N[C@H]2CC[C@@H](CC(=O)NC3Cc4ccccc4C3)O[C@H]2CO)c1	none
O=c1c2c(-c3ccccc3)csc2ncn1/N=C/c1ccc(O)c([N+](=O)[O-])c1	FGF22 binding 44 (no result: SIRT5 block, FN deposition inh)
CN1C(=O)c2cc(NS(=O)(=O)c3ccc(Cl)cc3)ccc2OC[C@H]2O[C@H](CC(=O)N3CCc4ccccc4C3)CC[C@H]21	none
COc1ccc(CN(C)C[C@H]2OCCCC[C@@H](C)Oc3ccc(NS(=O)(=O)c4ccc(F)cc4)cc3C(=O)N([C@@H](C)CO)C[C@@H]2C)cc1	DENV2 CPE inconclusive
O=C(Cc1cccnc1)N1CC(=O)N2[C@H](C1)[C@@H](c1ccc(C3=CCCCC3)cc1)[C@@H]2CO	none (no result: ARNT-TACC3 inh)
COCC(=O)Nc1ccc2c(c1)C(=O)N(C)[C@@H]1CC[C@@H](CC(=O)NC3CCCC3)O[C@H]1CO2	none (no result: SIRT5 block)
CCOC(=O)N1CCN(C(C(=O)NC2CCCC2)C(C)C)CC1 (stereo not given)	DENV2 CPE 30.0 (no result: ARNT-TACC3 inh)
CO[C@@H]1CN(C)C(=O)c2ccc(NC(=O)Nc3c(C)noc3C)cc2OC[C@H](C)N(C)C[C@@H]1C	none
CC1CCN(c2ccc3c(c2)S(=O)(=O)c2cccc(C(=O)NC4CCCCC4)c2C3=O)CC1	DENV2 CPE 34 (no result: SIRT5 block)
COc1cc2c(oc(=O)c3cc(C)cc(OC)c32)c2c(C3OC(C)C(O)C(C)(O)C3O)ccc(O)c12 (stereo not given)	SIRT5 block 19
CCCCOc1ccc(C(=O)Oc2cc(C)[nH]c(=O)c2[N+](=O)[O-])cc1	ARNT-TACC3 inh 46.1
O=C(N[C@@H]1CC[C@@H](CCNC(=O)C2CC2)O[C@@H]1CO)c1ccncc1	none (no result: FN deposition inh)
